Results on 19 compounds are retold here after ChEMBL document CHEMBL4257542, “Design, synthesis, and evaluation of bitopic arylpiperazine-phthalimides as selective dopamine D3 receptor agonists” (Medchemcomm, 2018).

Values joined by “and” are separate entries in the source; they are usually repeats but may differ in a detail not shown here. Equal entries are not always repeated.

As usually defined, the inhibition is the drop in the measured response relative to a control, in per cent. In general, Ki refers to the dissociation constant of the complex between target and ligand, obtained from inhibition or displacement. Lower therefore signals a stronger hold on the target. Usually EC50 stands for the midpoint of the concentration-response curve.

The target of test [1] is T1, D(2) dopamine receptor (Homo sapiens, UniProt P14416). As to the kind of experiment: Displacement of [3H]-sulpiride from human D2 receptor expressed in HEK293 cells at 100 nM after 150 mins by liquid scintillation counting method relative to control. It is filed as cell-based. For orientation: Displacement assays read how much labelled ligand stays bound in the presence of the test substance.
T1 sequence (P14416 whole entry): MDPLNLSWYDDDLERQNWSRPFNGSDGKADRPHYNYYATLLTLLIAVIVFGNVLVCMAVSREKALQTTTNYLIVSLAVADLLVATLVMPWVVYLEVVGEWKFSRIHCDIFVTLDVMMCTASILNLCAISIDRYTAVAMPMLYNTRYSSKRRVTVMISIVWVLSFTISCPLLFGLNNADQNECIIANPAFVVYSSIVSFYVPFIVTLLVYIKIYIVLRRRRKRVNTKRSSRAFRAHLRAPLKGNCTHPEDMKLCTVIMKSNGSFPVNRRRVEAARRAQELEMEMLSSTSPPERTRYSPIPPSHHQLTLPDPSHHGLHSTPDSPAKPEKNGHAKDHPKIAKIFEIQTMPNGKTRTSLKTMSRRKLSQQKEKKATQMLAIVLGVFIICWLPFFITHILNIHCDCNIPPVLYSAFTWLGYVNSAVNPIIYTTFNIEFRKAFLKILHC

Test [2] has as its target T2, D(3) dopamine receptor (Homo sapiens, UniProt P35462). The experiment in a line: Displacement of [3H]-sulpiride from human D3 receptor expressed in HEK293 cells after 150 mins by liquid scintillation counting method. It is filed as cell-based.
Test [3] has as its target T1, D(2) dopamine receptor. The experiment in a line: Displacement of [3H]-sulpiride from human D2 receptor expressed in HEK293 cells after 150 mins by liquid scintillation counting method. Type of test: cell-based. An outline of the steps:
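HEK 293 cells transfected with D2R plasmid, cultured in MEM without then with fetal bovine serum (4 h, 24 h). Seeded overnight, then intact cells incubated with [3H]-sulpiride (2.2 nM) plus compounds for 150 min at 4 °C. Cells were rinsed in ice-cold MEM, lysed in 1% SDS, and counted by liquid scintillation. IC50 from nonlinear dose-response fit; Ki by Cheng-Prusoff.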

The species named for another test is Homo sapiens. As to the kind of experiment: Selectivity ratio of Ki for human D2 receptor expressed in HEK293 cells to Ki for human D3 receptor expressed in HEK293 cells. It is filed as cell-based.
Test [4] addresses T2, D(3) dopamine receptor. The experiment in a line: Potency index, ratio of N-(4-(4-(2,4-dichlorophenyl)piperazin-1-yl)butyl)-1H-indole-2-carboxamide hydrochloride Ki to compound Ki for displacement of [3H]-sulpiride from human D3 receptor expressed in HEK293 cells. Type of test: cell-based.
The target in test [5] is T2, D(3) dopamine receptor. As to the kind of experiment: Agonist activity at human D3 receptor expressed in HEK293 cells assessed as inhibition of forskolin-induced cAMP accumulation after 4 hrs by luciferase reporter gene assay. Type of test: functional, cell-based. A general note: cAMP levels reflect the balance of adenylyl cyclase and phosphodiesterase activity.
The target of test [6] is T2, D(3) dopamine receptor. As to the kind of experiment: Potency index, ratio of quinpirole EC50 to compound EC50 for agonist activity at human D3 receptor expressed in HEK293 cells. Type of test: functional, cell-based.
In test [7] the target is T1, D(2) dopamine receptor. As to the kind of experiment: Displacement of [3H]-sulpiride from human D2 receptor expressed in HEK293 cells at 30 uM after 150 mins by liquid scintillation counting method relative to control. Type of test: cell-based. An outline of the steps: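 HEK 293 cells transiently transfected with D2R plasmid, kept in serum-free MEM for 4 h and then serum-containing MEM for 24 h, seeded and left overnight. Whole cells were incubated with 2.2 nM [3H]-sulpiride plus test compound for 150 min at 4 °C, rinsed with ice-cold MEM, and lysed in 1% SDS. Bound radioactivity was read by liquid scintillation counting.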

T2 sequence (P35462 whole entry): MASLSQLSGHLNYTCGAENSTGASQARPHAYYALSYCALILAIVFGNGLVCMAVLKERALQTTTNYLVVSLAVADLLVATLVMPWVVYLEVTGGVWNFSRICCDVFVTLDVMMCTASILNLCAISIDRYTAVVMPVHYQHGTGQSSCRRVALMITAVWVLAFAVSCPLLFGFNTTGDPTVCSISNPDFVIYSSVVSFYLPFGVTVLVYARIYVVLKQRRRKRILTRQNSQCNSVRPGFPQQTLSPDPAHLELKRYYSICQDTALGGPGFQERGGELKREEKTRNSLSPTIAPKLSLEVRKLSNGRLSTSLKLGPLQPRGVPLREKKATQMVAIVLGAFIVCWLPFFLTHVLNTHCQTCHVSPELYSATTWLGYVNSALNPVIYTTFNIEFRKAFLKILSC

In the case of `O=C1c2ccccc2C(=O)N1CCCCN1CCN(c2cccc(C(F)(F)F)c2)CC1`, the inhibition on D(2) dopamine receptor [1] is 37.9% and 44%.
For the compound `O=C1c2ccccc2C(=O)N1CCCCN1CCN(c2c(F)cccc2F)CC1`, the inhibition on D(2) dopamine receptor [1] came to 10.3%.
For `O=C1c2ccccc2C(=O)N1CCCCN1CCC(n2c(=O)[nH]c3cc(Cl)ccc32)CC1`, the inhibition at D(2) dopamine receptor [1] is 56.1%.
On the same count and under the same terms, the value for `O=C1c2ccccc2C(=O)N1CCCCN1CCN(c2ccc(F)cc2)CC1` was -6.3%; that for `O=C1c2ccccc2C(=O)N1CCCCN1CCN(c2ccc(Cl)cc2F)CC1` was 2.8%; that for `CCN1CCCC1CNC(=O)c1cc(S(N)(=O)=O)ccc1OC` (configuration not stated) was 92.2%.
On to `O=C1c2ccccc2C(=O)N1CCCCN1CCN(c2cccc(F)c2F)CC1`, for which the inhibition on D(2) dopamine receptor [1] is 17.7%. For the same compound, the figures for the inhibition constant Ki on D(3) dopamine receptor [2] and on D(2) dopamine receptor [3] were 19.3 nM and 2160 nM, respectively. Also, the Ratio Ki worked out at 112 in the test filed under Homo sapiens and 21 on D(3) dopamine receptor [4]. Besides, on D(3) dopamine receptor [5], the EC50 turned out to be 0.00048 nM. Besides, the Ratio EC50 at D(3) dopamine receptor [6] lay within 199 to 200.
As for `O=C(CCCCN1CCN(c2ccc(Cl)cc2Cl)CC1)Nc1nc2ccccc2s1`, in the test listed under Homo sapiens, the Ratio Ki stood at 63.8.
`O=C(CCCCN1CCN(c2ccccc2F)CC1)Nc1nc2ccccc2s1`: the Ratio Ki in the test listed under Homo sapiens was determined as 45.
As to `O=C1c2ccccc2C(=O)N1CCCCN1CCN(c2ccc(Cl)cc2Cl)CC1`, on D(2) dopamine receptor [1], the inhibition was found to be 30.2%.
In the case of `O=C1c2ccccc2C(=O)N1CCCCN1CCN(c2cccc(Cl)c2Cl)CC1`, the inhibition at D(2) dopamine receptor [1] amounted to 70.3%.
On to `O=C1c2ccccc2C(=O)N1CCCCN1CCN(c2ccccc2Cl)CC1`, for which the inhibition on D(2) dopamine receptor [1] turned out to be 28.7%.
In the case of `COc1ccccc1C1CCN(CCCCN2C(=O)c3ccccc3C2=O)CC1`, at D(2) dopamine receptor [1], the inhibition was 92.2%.
On the same count and under the same terms, the same measure for `O=C1c2ccccc2C(=O)N1CCCCN1CCN(c2cc(C(F)(F)F)ccc2F)CC1`: -4.7%.
`O=C1c2ccccc2C(=O)N1CCCCN1CCN(c2cccc(Cl)c2)CC1`: on D(2) dopamine receptor [1], the inhibition was 64.8%.
On the same count and under the same terms, the value for `O=C1c2ccccc2C(=O)N1CCCCN1CCN(c2ccccc2F)CC1` was 31.8%.
On the same count and under the same terms, the value for `O=C1c2ccccc2C(=O)N1CCCCN1CCN(c2ccc(F)cc2F)CC1` was 4.8%.
Take `O=C(NCCCCN1CCN(c2cccc(Cl)c2Cl)CC1)c1cc2ccccc2[nH]1`: the half-maximal effective concentration (EC50) at D(3) dopamine receptor [5] stood at 0.026 nM.
For the compound `O=C(NCCCCN1CCN(c2ccc(Cl)cc2Cl)CC1)c1cc2ccccc2[nH]1`, the inhibition is 22.7% on D(2) dopamine receptor [1] and less than 50% on D(2) dopamine receptor [7]. At D(2) dopamine receptor [3], the Ki is greater than 23900 nM.
